Source: PubChem BioAssay
Runt-SMMHC FRET: inhibitors of RUNX1 Runt–CBFb-SMMHC binding, primary screen, biochemical, FRET, Cerulean-Runt, Venus-CBFb-SMMHC, uHTS. Cerulean-Runt/Venus-CBFb-SMMHC FRET ratio 530/480, 1 h. inhibition, % at 20 µM. 220,000 tested, 0.74% active;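 active means mean inhibition across duplicate retests at 20 µM reaching about 50%, limit read from the data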;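 further: 0% = DMSO wells and 100% = wells with excess untagged CBFb-SMMHC; inhibitors lower the FRET ratio by blocking Runt binding to CBFb-SMMHC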
Target sequence (Q01196 whole entry, looked up): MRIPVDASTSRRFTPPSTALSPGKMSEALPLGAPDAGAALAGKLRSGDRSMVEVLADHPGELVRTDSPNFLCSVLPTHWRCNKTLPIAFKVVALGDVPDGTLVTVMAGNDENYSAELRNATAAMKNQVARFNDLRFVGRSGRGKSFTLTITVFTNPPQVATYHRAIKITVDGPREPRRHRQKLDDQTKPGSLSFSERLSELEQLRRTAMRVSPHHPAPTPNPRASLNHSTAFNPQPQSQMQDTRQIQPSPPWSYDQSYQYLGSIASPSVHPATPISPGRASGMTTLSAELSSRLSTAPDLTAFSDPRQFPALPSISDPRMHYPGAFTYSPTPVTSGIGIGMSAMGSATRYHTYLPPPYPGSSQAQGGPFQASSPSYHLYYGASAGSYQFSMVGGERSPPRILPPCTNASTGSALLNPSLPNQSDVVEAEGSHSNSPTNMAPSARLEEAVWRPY
Target sequence (Q13951 whole entry, looked up): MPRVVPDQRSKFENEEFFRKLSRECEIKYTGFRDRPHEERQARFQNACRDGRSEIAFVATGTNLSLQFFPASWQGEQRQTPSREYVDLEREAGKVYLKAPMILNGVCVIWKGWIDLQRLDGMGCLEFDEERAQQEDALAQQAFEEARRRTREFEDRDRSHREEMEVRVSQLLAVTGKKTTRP
RanGTP-Impb inh: inhibitors of RanGTP-importin-beta interaction, primary screen, biochemical, FRET, CFP-Ran, YFP-importin-beta, homogeneous; Ran GTPase (GTP-bound) - importin-beta complex; inhibition, % (concentration not given with the values); 300,000 tested, 1.1% active; cell-free CFP-Ran/YFP-importin-beta FRET ratio;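 active means more than half of the replicate wells show a fall in the fluorescence ratio signal beyond about 16%, limit read from the data, passing the limit was not always enough; inconclusive means exactly half of the replicate wells pass the set limit; inactive means fewer than half of replicates pass the limit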;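 further: 0% = DMSO wells and 100% = Ran loaded with GDP instead of GTP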
p97 ATPase inh: inhibitors of human p97 ATPase, primary screen, biochemical | recombinant p97 ATPase, Kinase-Glo ATP luminescence, 3 h | Transitional endoplasmic reticulum ATPase (Homo sapiens), P55072 | 220,000 tested, 0.42% active | AID 1481, 2009 | inhibition, % at 8 µM; in the data active means inhibition above about 15%;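 further: 0% = DMSO vehicle and 100% = wells lacking enzyme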
Hck-Nef inh: inhibitors of Nef-activated human Hck kinase, primary screen, biochemical, Z-Lyte FRET, 384-well, Hck-YEEI. AID 463187, 2010. Recombinant Hck-YEEI plus Nef, Z-Lyte FRET kinase assay. inhibition, % at 20 µM. Tyrosine-protein kinase HCK (Homo sapiens), P08631. 220,000 tested, 0.68% active;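 active means Hck-Nef kinase inhibition above about 50%, limit read from the data; inactive means inhibition below that limit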;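 further: 0% = DMSO with Hck plus Nef and 100% = Hck alone without Nef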
Runt-CBFb FRET: inhibitors of RUNX1 Runt–CBFb binding, primary screen, biochemical, FRET, Cerulean-Runt, Venus-CBFb, uHTS; Cerulean-Runt/Venus-CBFb FRET ratio 530/480, 1 h; inhibition, % at 20 µM; 220,000 tested, 0.46% active; AID 1496, 2009;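 active means inhibition over about 50% at 20 µM in the single-dose screen, limit read from the data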;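 further: 0% = DMSO wells and 100% = excess unlabeled CBFb competitor control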
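test system = Cerulean-tagged RUNX1 Runt domain (FRET donor) fusion protein | reagent = Venus-CBFb binding partner, 100 nM | incubation = protein complex preformed 1 h, compound exposure 1 h, room temperature, dark | detection = FRET fluorescence | read-out basis = loss of energy transfer signal | controls = 5 µM unlabeled CBFb as full-inhibition high control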
Tb hexokinase: Trypanosoma brucei hexokinase 1 inhibitors, primary screen, biochemical, G6PDH-coupled NADH absorbance, MLSCN library; hexokinase 1 [Trypanosoma brucei]; recombinant TbHK1, G6PDH-coupled NADH A340; inhibition, % at 10 µM; 220,000 tested, 0.11% active; AID 1430, 2008;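 active means inhibition of 50% or more in the single-dose primary screen; inactive means inhibition below 50%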
YIC FRET counter: YIC intramolecular FRET probe signal interference, dose response, counter-screen for RanGTP-importin-beta inhibitor project, biochemical, fluorescence FRET. IC50, µM. shares compounds with RanGTP-Impb inh. Purified YIC probe, intramolecular FRET ratio YFP/CFP. 1,000 tested, 40% active. AID 435026, 2010;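 active means fitted half-maximal inhibitory concentration no more than tenfold above the top dose tested; inconclusive means flat fit with 30 to 70% activity, or poor fit; inactive means half-maximal concentration beyond tenfold above the top dose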
* hit, by the source's call; ? = inconclusive; . = no result given. In the library only some 2.1% were active in any assay of this set; here they are far more common.

SMILES	Runt-SMMHC FRET	RanGTP-Impb inh	p97 ATPase inh	Hck-Nef inh	Runt-CBFb FRET	Tb hexokinase	YIC FRET counter
C[C@@H]1CN([C@H](C)CO)C(=O)Cc2cc(NC(=O)Nc3ccc4c(c3)OCO4)ccc2O[C@@H]1CN(C)CC1CC1	.	.	.	.	.	.	>50
O=C(Cn1nnc(-c2ccncc2)n1)NCCc1ccccc1	-4	18*	8	1	0	1	>50
COc1ccc(N2CCN(CCCNC(=O)Cn3c(=O)c4cccn4c4cccnc43)CC2)cc1	.	-1	.	.	.	.	.
CCOC(=O)C1=C(C)NC(C)=C(C(=O)OCC)C1c1cccs1	-2	7	-3	3	-2	27	.
Cc1cc(C2C(C#N)=C(N)SC(N)=C2C#N)c(C)s1	32	34*	1	-6	24	-21	>50
Cc1cc(C)c(S(=O)(=O)N(C)CC(N)=O)c(C)c1	-6	17*	3	0	-2	0	>50
Cc1onc(-c2ccccc2)c1C(=O)Nc1cccc2nsnc12	25	22*	1	7	10	-3	37*
O=C(O)c1cccc(Nc2c3ccccc3nc3ccccc23)c1	.	20*	.	.	.	.	>50
CCCN1CC(O)=C(C#N)C1=O	1	24*	7	12	0	2	>50
O=C1CC(/C=C/c2ccco2)=Nc2ccccc2N1	-1	24*	-1	3	13	-9	>50
O=C(NCC1CCN(Cc2ccccc2Cl)CC1)Nc1ccccc1F	.	17*	.	.	.	.	>50
CCN(CC)S(=O)(=O)c1ccc(OC)c(NC(=O)C2CC(=O)N(c3ccc(C)cc3)C2)c1 (stereo unspecified)	2	29*	1	17	-3	-9	>50
Cc1ccc2cc(C#N)c(N3CCCN(C(=S)NCCCN(C)C)CC3)nc2c1	.	19*	.	.	.	.	25*
Cc1ccccc1Sc1c(C#N)c(-c2ccccc2)nn1C	-2	8	1	3	-2	6	.
COC(=O)C1=CN(C2CC2)C=C(C(=O)OC)C1c1ccc(C(F)(F)F)cc1	123*	26*	1	26	80*	-6	19*
O=C(Cn1c(=O)c2cccn2c2cccnc21)NCCCN1CCN(c2ccc(F)cc2)CC1	.	32*	.	.	.	.	>50
COc1ccc2cc(C#N)c(N3CCN(C(=O)c4ccccc4C)CC3)nc2c1	6	31*	-2	-30	12	-9	>50
CN(CC(=O)O)S(=O)(=O)c1ccc(F)cc1	6	2	-2	-6	-4	5	.
CC1(C)CC(=O)C=C(Nc2ccccc2O)C1	0	16*	5	3	0	3	>50
Cc1ccccc1-n1c(=O)cc(N2CC(C)OC(C)C2)[nH]c1=O (stereo unspecified)	-1	63*	-2	2	-5	18	>50
COc1ccccc1CNC(=O)Cn1ccsc1=N	.	20*	.	.	.	.	>50
CC(C)c1ccccc1NC(=O)C1C2C=CC(C2)C1C(=O)O (stereo unspecified)	.	24*	.	.	.	.	>50
Cc1ccc(Nc2nc(N)nc(CC#N)n2)cc1	4	25*	-4	0	2	2	>50
CCOC(=O)c1c(NC(=O)CN2CCCCC2)sc2c1CCN(C(=O)OCC)C2	-9	6	-2	6	-12	-8	.
Cc1cccc(-n2ncc3c(N(C)Cc4ccccc4)ncnc32)c1	-7	?	.	31	1	-7	.
SMILES	Runt-SMMHC FRET	RanGTP-Impb inh	p97 ATPase inh	Hck-Nef inh	Runt-CBFb FRET	Tb hexokinase	YIC FRET counter
COc1ccc(S(=O)(=O)N2CCOC23CCN(C(=O)c2c(F)cccc2Cl)CC3)cc1	.	-1	.	.	.	.	.
Cc1ccc(-c2ccc(/C=C(\C#N)C(N)=S)n2C)cc1	-4	31*	0	-16	46	-9	>50
CC1(C)CCC[C@]2(C)[C@H]3CC(=O)O[C@]3(C)CC[C@@H]12	.	21*	.	.	.	.	>50
Cc1cccc(Oc2nc(-c3cccc([N+](=O)[O-])c3)nc3ccccc23)c1C	2	21*	0	-1	2	-8	>50
COc1ccc(NC(=O)C2CC(=O)N=C(N)S2)cc1 (stereo unspecified)	0	1	6	20	0	-3	.
CCC1CCCCN1C(=O)COc1cccc2c1CCN(C)C2=O (stereo unspecified)	-1	18*	-1	-36	0	-7	>50
O=C(NCc1ccco1)c1cc2ccccc2o1	2	-1	1	0	-3	1	.
CC(=O)Nc1ccc(S(=O)(=O)Nc2nc3ccccc3nc2Nc2ccc(N)cc2)cc1	-2	8	3	15	-8	-29	.
COc1cc2c(cc1OC)CN(Cc1cc(=O)oc3cc(C)c(Cl)cc13)CC2	-41	23*	7	7	-18	13	>50
O=C(Oc1ccc2c3c(c(=O)oc2c1)CCCC3)c1ccco1	166*	17*	7	32	130*	-14	20*
Cc1cc(SCC(=O)N/N=C/c2ccc(O)cc2O)c(C)cc1Br	4	3	4	-10	6	6	.
O=c1c(O)c(-c2ccc(O)c(O)c2)oc2cc(O)cc(O)c12	.	-8	.	.	.	.	.
Cc1nnc(NC(=O)CSc2nnc(CNC(=O)C34CC5CC(CC(C5)C3)C4)n2C2CCCCC2)s1	3	?	-6	0	-7	-6	.
CCCCn1c(O)c(/C=C/C=C/C=Nc2ccccc2)sc1=S	-19	4	0	45	1	13	.
O=C(c1ccc(OC2CCN(Cc3ccccn3)CC2)cc1)N1CCCC(O)C1 (stereo unspecified)	1	-1	1	2	0	0	.
Cc1ccc(C(=O)NNC2CC(=O)N(c3ccc4c(c3)OCCO4)C2=O)cc1 (stereo unspecified)	4	18*	-4	-19	.	9	>50
CCN1C(=O)C(CC(=O)Nc2ccc(F)cc2)N(CCCN2CCN(c3ccc(F)cc3)CC2)C1=S (stereo unspecified)	3	1	3	22	-2	-5	.
COc1ccc2nc(/C(C#N)=C\c3ccc(C(=O)O)cc3)[nH]c2c1	-83	-12	9	-83	-177	-12	.
Cc1ccccc1NC(=O)c1ccccn1	1	-2	5	19	1	1	.
COc1ccc(CCC(=O)NNC(=O)c2ccc(F)cc2)cc1	.	1	.	.	.	.	.
